Results from ChEMBL document CHEMBL4321824, “Structure-Activity Relationships of cyclo(l-Tyrosyl-l-tyrosine) Derivatives Binding to Mycobacterium tuberculosis CYP121: Iodinated Analogues Promote Shift to High-Spin Adduct” (J Med Chem, 2019).

Tests used:
Cytochrome P450 [1] = biological target: T1, Cytochrome P450 (Mycobacterium tuberculosis, UniProt A0A0T9WNE5); test: Binding affinity to Mycobacterium tuberculosis His6-tagged CYP121 by UV-visible scanning spectrophotometric analysis
T1 sequence (A0A0T9WNE5 whole entry): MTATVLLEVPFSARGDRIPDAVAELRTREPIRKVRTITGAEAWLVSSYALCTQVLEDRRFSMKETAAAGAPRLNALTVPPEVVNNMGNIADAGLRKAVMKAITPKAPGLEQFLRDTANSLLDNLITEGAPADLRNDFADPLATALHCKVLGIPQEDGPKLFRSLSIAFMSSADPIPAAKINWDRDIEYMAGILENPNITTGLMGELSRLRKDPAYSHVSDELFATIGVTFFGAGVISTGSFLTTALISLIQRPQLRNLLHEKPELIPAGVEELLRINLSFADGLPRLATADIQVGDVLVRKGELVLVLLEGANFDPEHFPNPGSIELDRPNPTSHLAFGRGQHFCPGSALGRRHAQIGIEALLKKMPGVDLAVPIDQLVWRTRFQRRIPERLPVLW
In short: (§1)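 Spectrophotometric titration of 3–4 µM CYP121 (untagged or N-terminal His6-tagged) at 25 °C in 100 mM potassium phosphate, 200 mM KCl, pH 7.8. Ligand in DMSO added stepwise from 0 µM until no further spectral change; spectra recorded 250–800 nm. Difference spectra taken against ligand-free enzyme, and peak-minus-trough ΔAmax plotted against [ligand]. KD obtained by hyperbolic fit, or Hill fit for sigmoidal data.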

Cytochrome P450 [2] = biological target: T1, Cytochrome P450; test: Stability in Mycobacterium tuberculosis assessed as CYP121-catalyzed turnover; type: ADME
Cytochrome P450 [3] = biological target: T1, Cytochrome P450; test: Binding affinity to Mycobacterium tuberculosis His6-tagged CYP121 assessed as compound-adduct formation by measuring high spin complex by UV-visible scanning spectrophotometric analysis relative to control; parameters: concentration or dose not given beside the values
In short: (§2)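 Fraction of high-spin heme taken from UV-Vis titration spectra of CYP121 (untagged or His6-tagged; 3–4 µM, 25 °C, 100 mM potassium phosphate, 200 mM KCl, pH 7.8). %HS calculated from absorbances at 415 and 393 nm using LS and HS extinction coefficients.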

Cytochrome P450 [4] = biological target: T1, Cytochrome P450; test: Binding affinity to Mycobacterium tuberculosis His6-tagged CYP121 assessed as compound-adduct formation by measuring high spin complex at 0.5 to 2 mM incubated for 20 mins by EPR Spectroscopic method (reference value: 0%)
In short: (§3)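 EPR samples contained 155 µM CYP121 (untagged or His6-tagged) in 100 mM HEPES, 100 mM KCl, pH 7.5, with ligand or DMSO at a final 0.5–2 mM depending on solubility. Samples were incubated 20 min at room temperature and briefly centrifuged before spectra were recorded; the high-spin heme signal was assessed.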

[5] = system: Mycobacterium tuberculosis; test: Antimycobacterial activity against Mycobacterium tuberculosis H37Rv assessed as reduction in bacterial growth after 7 days by resazurin based fluorescence assay; type: functional; details: 168 h
In short: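 Mtb H37Rv grown in 7H9 with ADC to OD 0.6–0.8, then diluted to OD600 0.001 and added to 1:2 serial compound dilutions (usually from 100 µM; 0.1% DMSO). Incubated 7 days at 37 °C, then 0.05% w/v resazurin for 24 h at 37 °C. Fluorescence read at 590 nm, background subtracted, and survival expressed relative to untreated wells. Rifampicin served as positive control.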

Cytochrome P450 [6] = biological target: T1, Cytochrome P450; test: Binding affinity to Mycobacterium tuberculosis CYP121 expressed in Escherichia coli HMS174 (DE3) by UV-visible scanning spectrophotometric analysis; in short: as §1
Cytochrome P450 [7] = biological target: T1, Cytochrome P450; test: Binding affinity to Mycobacterium tuberculosis Mycobacterium tuberculosis CYP121 expressed in Escherichia coli HMS174 (DE3) assessed as compound-adduct formation by measuring high spin complex by UV-visible scanning spectrophotometric analysis relative to control; parameters: concentration or dose not given beside the values; in short: as §2
Cytochrome P450 [8] = biological target: T1, Cytochrome P450; test: Binding affinity to Mycobacterium tuberculosis CYP121 expressed in Escherichia coli HMS174 (DE3) assessed as compound-adduct formation by measuring high spin complex at 0.5 to 2 mM incubated for 20 mins by EPR Spectroscopic method (reference value: 0%); in short: as §3
Cytochrome P450 [9] = biological target: T1, Cytochrome P450; test: Potency index, ratio of cyclo(L-Tyrosine-L-tyrosine) Kd for binding affinity to Mycobacterium tuberculosis CYP121 expressed in Escherichia coli HMS174 (DE3) to test compound Kd for binding affinity to Mycobacterium tuberculosis His6-tagged CYP121 by UV-visible scanning spectrophotometric analysis
Cytochrome P450 [10] = biological target: T1, Cytochrome P450; test: Potency index, ratio of cyclo(L-Tyrosine-L-tyrosine) Kd to test compound Kd for binding affinity to Mycobacterium tuberculosis CYP121 expressed in Escherichia coli HMS174 (DE3) by UV-visible scanning spectrophotometric analysis
Cytochrome P450 [11] = biological target: T1, Cytochrome P450; test: Binding affinity to Mycobacterium tuberculosis CYP121 expressed in Escherichia coli HMS174 (DE3) at 120 uM by UV-visible scanning spectrophotometric analysis

| Structure (SMILES) | Kd (Cytochrome P450 [1]) [µM] | Stability (Cytochrome P450 [2]) | Activity (Cytochrome P450 [3]) [%] | Activity (Cytochrome P450 [4]) [%] | MIC [5] [µM] | Kd (Cytochrome P450 [6]) [µM] | Activity (Cytochrome P450 [7]) [%] | Activity (Cytochrome P450 [8]) [%] | Ratio (Cytochrome P450 [9]) | Ratio (Cytochrome P450 [10]) | Activity (Cytochrome P450 [11]) |
| --- | --- | --- | --- | --- | --- | --- | --- | --- | --- | --- | --- |
| Cc1cc(O)ccc1C[C@@H]1NC(=O)[C@H](Cc2ccc(O)cc2)NC1=O | 39.8 | Stable | 20 | 0.6 | > 100 | – | – | – | – | – | – |
| O=C1N[C@@H](Cc2ccc(F)cc2)C(=O)N[C@H]1Cc1ccc(F)cc1 | – | Stable | – | – | > 100 | 6.3 | 1 | 1.5 | – | – | – |
| O=C1N[C@@H](Cc2ccc(O)c(I)c2)C(=O)N[C@H]1Cc1ccc(O)cc1 | 0.28 | Stable | 98 | 86 | > 100 | – | – | – | <= 100 | – | – |
| O=C1N[C@@H](Cc2ccc(O)c(I)c2)C(=O)N[C@H]1Cc1ccc(O)c(I)c1 | – | Stable | – | – | > 100 | 0.45 | 100 | 100 | <= 100 | – | – |
| O=C1N[C@H]2Cc3ccc(O)c(c3)-c3cc(ccc3O)C[C@@H]1NC2=O | – | Unstable | – | – | – | – | – | – | – | – | – |
| COc1ccc(C[C@@H]2NC(=O)[C@H](Cc3ccc(OC)cc3)NC2=O)cc1 | – | Stable | – | – | > 100 | 29.4 | 35 | 56 | – | – | – |
| COc1ccc(C[C@@H]2NC(=O)[C@H](Cc3ccc(O)cc3)NC2=O)cc1 | – | Stable | – | – | > 100 | 10.4 | 61 | 64 | – | 3 | – |
| O=C1N[C@@H](Cc2ccc(O)c(Cl)c2)C(=O)N[C@H]1Cc1ccc(O)cc1 | 1.5 | Stable | 68 | 21 | > 100 | – | – | – | – | – | – |
| O=C1N[C@@H](Cc2cc(I)c(O)c(I)c2)C(=O)N[C@H]1Cc1ccc(O)cc1 | 9.1 | Stable | 74 | 38 | > 100 | – | – | – | – | – | – |
| Cc1cc(O)cc(C)c1C[C@@H]1NC(=O)[C@H](Cc2ccc(O)cc2)NC1=O | > 100 | Stable | 1 | 1.9 | > 100 | – | – | – | – | – | Not Active |
| O=C1N[C@@H](Cc2ccc(O)cc2)C(=O)N[C@H]1Cc1ccccc1 | – | Stable | – | – | > 100 | 80.8 | 5 | 1.4 | – | – | – |
| O=C1N[C@@H](Cc2ccccc2)C(=O)N[C@H]1Cc1ccccc1 | – | Stable | – | – | > 100 | 2.4 | 3 | 0 | – | – | – |
| Cc1cc(C[C@@H]2NC(=O)[C@H](Cc3ccc(O)cc3)NC2=O)ccc1O | 1.1 | Stable | 91 | 11 | > 100 | – | – | – | – | – | – |
| O=C1N[C@@H](Cc2ccc(O)c(Br)c2)C(=O)N[C@H]1Cc1ccc(O)cc1 | 0.46 | Stable | 85 | 68 | > 100 | – | – | – | – | – | – |
| Cc1cc(C[C@@H]2NC(=O)[C@H](Cc3ccc(O)cc3)NC2=O)cc(C)c1O | 15.1 | Stable | 75 | 62 | > 100 | – | – | – | – | – | – |
| O=C1N[C@@H](Cc2ccc(O)c(F)c2)C(=O)N[C@H]1Cc1ccc(O)cc1 | 12.8 | Stable | 36 | 1.2 | > 100 | – | – | – | – | – | – |
| O=C1N[C@@H](Cc2ccc(O)cc2)C(=O)N[C@H]1Cc1ccc(O)cc1 | – | – | – | – | – | – | 52 | 2.7 | – | – | – |
| O=C1N[C@@H](Cc2ccc(I)cc2)C(=O)N[C@H]1Cc1ccc(I)cc1 | – | Stable | – | – | > 100 | 0.72 | 3 | 7.5 | <= 100 | – | – |
